From PubChem
In the library only some 1.7% were active in any assay of this set; here they are far more common.
SUMO1-SIM PPI – modulators of human SUMO1-mediated protein-protein interactions | actives 0.33% (n = 360,000) | P63165 | inhibition, % at 20 µM | SUMO1 binding to a labelled peptide, TR-FRET, 1 h; in the data active means inhibition above about 37%
Target sequence (P63165 whole entry, looked up): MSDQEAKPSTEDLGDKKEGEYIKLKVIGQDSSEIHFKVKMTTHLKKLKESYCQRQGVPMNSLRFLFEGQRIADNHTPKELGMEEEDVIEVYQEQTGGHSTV
Scp1 inh – Scp-1 (human) phosphatase inhibition; inhibition, % at 20 µM; Q9GZU7; actives 0.88% (n = 340,000); Recombinant Scp1, phosphopeptide, malachite green phosphate absorbance;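 active means inhibition above about 50% at 20 µM, limit read from the data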
Target sequence (Q9GZU7 76-261 limits assumed): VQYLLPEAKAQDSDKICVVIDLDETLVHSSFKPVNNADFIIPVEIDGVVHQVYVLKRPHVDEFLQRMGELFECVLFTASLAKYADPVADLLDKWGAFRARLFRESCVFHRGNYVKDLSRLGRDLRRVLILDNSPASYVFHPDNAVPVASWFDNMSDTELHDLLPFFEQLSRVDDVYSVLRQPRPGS
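Material – SCP-1 phosphatase catalytic domain, residues 76-261 · Buffer or medium – Acidic Tris acetate buffer with magnesium and detergent · Also added – Phospho 17-mer peptide substrate · Compound – single 20 µM dose, 1% DMSO · Times – 45 min room-temperature reaction, 5 min colour, 30 min stabiliser · Technique – Phosphate-binding colour reagent, absorbance read at 630 nm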
DNMT1 inh – inhibitors of human DNMT1; inhibition (reported as % activation of signal), % at 10 µM; actives 0.83% (n = 360,000); DNMT1 molecular beacon, Hinp1I cleavage, fluorescence; in the data active means inhibition above about 50%
STEP inh – inhibitors of human striatal-enriched phosphatase STEP | P54829 | recombinant STEP, OMFP fluorogenic substrate, fluorescence | inhibition, % at 20 µM | actives 0.25% (n = 360,000) | AID 588621;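 active means inhibition at 20 µM, scaled per plate between control wells, above about 37%, limit read from the data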
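material = STEP tyrosine phosphatase | reagent = fluorogenic phosphatase substrate OMFP at 25 µM final | doses = single compound dose of 20 µM, 1% DMSO final | schedule = 20 min reaction, room temperature, in the dark | measured by = fluorescence, 480/540 nm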
LMPTP block – blocks human LMPTP phosphatase; recombinant LMPTP-A, OMFP fluorogenic substrate, fluorescence intensity; inhibition, % at 20 µM; P24666; actives 0.22% (n = 360,000);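 active means compounds that cut the enzyme signal by at least half of the control window in the single-dose screen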
Target sequence (P24666 whole entry, looked up): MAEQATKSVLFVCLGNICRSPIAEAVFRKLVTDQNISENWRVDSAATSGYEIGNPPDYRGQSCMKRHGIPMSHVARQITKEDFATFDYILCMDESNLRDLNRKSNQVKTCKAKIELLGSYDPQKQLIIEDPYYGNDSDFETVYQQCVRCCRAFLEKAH
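Test system: LMPTP-A phosphatase enzyme; input: 0.625 nM LMPTP-A final; reagent: OMFP substrate, 400 µM final; compound dosing: 20 µM single dose, 3% DMSO; incubation: 50 min dark incubation at room temperature; measured by: endpoint fluorescence intensity from OMFP dephosphorylation; measure: % inhibition relative to no-enzyme and uninhibited control wells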
Scp-1 conf – confirmation of human Scp-1 phosphatase inhibitors | inhibition, % at 20 µM | shares compounds with Scp1 inh | recombinant SCP-1 catalytic domain, phosphate release, malachite green absorbance | actives 61% (n = 2,500) | AID 540281
Scp-1 MG ctr – interferes with malachite green readout, flagging false Scp-1 hits | shares compounds with Scp1 inh | Colorimetric interference counterscreen, malachite green absorbance 630 nm | apparent inhibition (interference), % at 20 µM | 2,500 tested, under 10 active;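 further: compounds added after enzyme reaction finished so only phosphate colour detection is probed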
Scp-1 Tm shift – Scp-1 (human) binding by thermal shift; shares compounds with Scp1 inh; Recombinant SCP1, Sypro Orange thermal shift Tm; thermal shift relative to vanadate control, % at 40 µM; actives 25% (n = 1,500);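 active means substances whose mean melting-temperature shift, as a percentage of the reference inhibitor's shift, reaches about 5.3%, limit read from the data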
Hits are given with their value; n = inactive; x = no result shown.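 How the source made its calls, unless noted: active means inhibition of at least 30% at 20 µM; inactive means the rest.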

SMILES	SUMO1-SIM PPI	Scp1 inh	DNMT1 inh	STEP inh	LMPTP block	Scp-1 conf	Scp-1 MG ctr	others
CN(O)/C=C1\C(=O)Nc2ccccc21	n	64.8	n	n	n	n	n
O=C(OCc1c(Cl)cccc1Cl)c1ccncc1	n	n	n	n	n	x	x
CC(NC(=O)/C=C/c1ccccc1[N+](=O)[O-])C1CC2CCC1C2 (stereo not drawn)	n	n	n	n	n	x	x
O=C(O)Cc1ccc(S(=O)(=O)N2CCCC2)s1	n	93.3	67.0	n	n	57.6	n	Scp-1 Tm shift=n
CCCOC(=O)c1ccc(OCC(O)CN2C(=O)NC(C)(C)C2=O)cc1 (stereo not drawn)	n	65.1	n	n	n	n	n
CC(C)[C@H](NC(=O)c1ccccc1)C(=O)OCC(=O)Nc1sccc1C(N)=O	n	n	n	n	n	x	x
CCOc1cc2[nH]c(=S)n(Cc3ccc(C(=O)NCCCN(CC)CC)cc3)c(=O)c2cc1OCC	n	59.1	n	n	n	n	n
Cc1[nH]c2ccccc2c1N=Nc1cc(C(=O)O)cc(C(=O)O)c1	n	52	n	n	n	n	n
CCn1ncc(Br)c1C(=O)Nc1ccc(-c2ccno2)cc1	n	n	n	n	n	x	x
CC(=O)C(Cc1ccc(Cl)nc1)Cc1ccc(Cl)nc1	n	69	n	n	n	n	n
CCCc1cc(=O)oc2cc(C)cc(OCc3nn[nH]n3)c12	n	n	n	n	n	x	x
CCCCOCCOC(=O)C1OC1(C)c1ccccc1 (stereo not drawn)	n	x	n	n	n	x	x
O=C(N/N=C/c1cc(Cl)cc([N+](=O)[O-])c1O)c1cc(-c2ccccn2)nc2ccccc12	n	104	n	n	n	88	n	Scp-1 Tm shift=12
NS(=O)(=O)c1ccc(CCNC(=O)CN2C(=O)COc3ccc(S(=O)(=O)N4CCCC4)cc32)cc1	n	n	n	n	n	x	x
COc1ccc(F)cc1-c1cc(C(=O)Nc2ccc(NC(C)=O)cc2)[nH]n1	n	x	n	n	n	x	x
COc1ccc(N2CCN(C(=O)Cc3ccc(S(=O)(=O)N4CCOCC4)s3)CC2)cc1	n	80.9	n	n	n	69.4	n	Scp-1 Tm shift=n
CCc1nnc(NC(=O)CSC(=S)N2CCOCC2)s1	n	67	n	n	n	n	n
O=C1NC[C@@H](Cc2cccc3ccccc23)N(CCc2cccc(F)c2)C1=O	n	x	x	x	n	x	x
COc1ccc(C(=O)N2CCOC2CNC(=O)C(=O)NCc2ccccn2)cc1 (stereo not drawn)	n	x	n	n	n	x	x
CCOc1ccc(NC(=O)c2cccc(S(=O)(=O)NCc3cccnc3)c2)cc1	n	x	n	n	n	x	x
COc1ccccc1C(=O)NCC(=O)OC(C)C(=O)N1CCOCC1 (stereo not drawn)	n	60.3	n	n	n	n	n
COc1ccccc1NC(=S)N1CCN(Cc2ccc3c(c2)OCO3)CC1	n	n	n	n	n	x	x
CC(NC(=O)c1cc2c(=O)n(C)c3ccccc3c2n1C)c1ccc2c(c1)OCCO2 (stereo not drawn)	n	n	n	n	n	x	x
CC1=NN(c2ccccc2)C(=O)/C1=C\C=C\c1ccccc1	n	n	n	n	n	x	x
Cc1cc(Cl)ccc1OCC(=O)OC(C)C(=O)N(C)C (stereo not drawn)	n	55.4	n	n	n	46.3	n	Scp-1 Tm shift=n
SMILES	SUMO1-SIM PPI	Scp1 inh	DNMT1 inh	STEP inh	LMPTP block	Scp-1 conf	Scp-1 MG ctr	others
O=C(CNS(=O)(=O)c1ccccc1)Nc1ccccc1Br	n	50.2	n	n	n	n	n
O=C(CSc1ncnc2sc3c(c12)CCC3)N1CCOCC1	n	54	n	n	n	56	n	Scp-1 Tm shift=n
CC(C)CC(=O)O/N=C1\C(=O)N(c2ccccc2)c2ccccc21	n	n	n	n	n	x	x
COc1ccccc1/C=C(\NC(=O)c1ccccc1)C(=O)NCc1ccco1	n	n	n	n	n	x	x
Nc1cccc2c1C(=O)c1ccc(Cl)cc1C2=O	n	50	n	n	n	n	n
CC[n+]1ccc(C[n+]2ccccc2)c2ccccc21	n	97	n	n	n	86	n	Scp-1 Tm shift=n
COc1ccc(C2=[N+](C)CCn3cccc32)c(OC)c1	n	103.3	n	n	n	95.6	n	Scp-1 Tm shift=n
COc1cc(C(=O)OC(C)C(=O)NC2CCCCC2C)c([N+](=O)[O-])cc1OC (stereo not drawn)	n	n	n	n	n	x	x
CS(=O)(=O)C1=NSC2=NC(=O)/C(=C\c3cccn3-c3ccc(Cl)cc3)C(=N)N21	n	82.7	n	95.2	n	78.8	n	Scp-1 Tm shift=n
Cc1ccnc(NC(=O)CCC(=O)N(CC(=O)NCCc2ccccc2)c2ccc(F)cc2)c1	n	n	n	n	n	x	x
COc1ccc(CCNC(=O)c2ccc3c(=O)n(Cc4ccco4)c(=S)[nH]c3c2)cc1OC	n	58.2	n	n	n	n	n
CC(C)CCC(C(=O)NC(C)c1ccccc1)C(=O)NC(C)c1ccccc1 (stereo not drawn)	n	91.6	n	n	51.8	57.4	n	Scp-1 Tm shift=n
O=C1/C(=C\c2ccc(O)cc2)SC(=S)N1Cc1ccccc1	n	n	n	n	n	x	x
Cc1noc(C)c1S(=O)(=O)N(C)C[C@H]1Oc2ccc(NS(=O)(=O)c3cn(C)cn3)cc2C(=O)N([C@H](C)CO)C[C@@H]1C	n	53	n	n	n	n	n
CC[n+]1c(C)sc2c(C)cc(C)cc21	n	n	n	n	n	x	x
COc1ccc(N2Cc3cccc(C(=O)N4CCOCC4)c3C2=O)cc1	n	n	n	n	n	x	x
O=C(NCCc1nc2ccccc2[nH]1)c1ccc(Br)o1	n	61.3	n	n	n	n	n
C[C@H](CO)N1C[C@H](C)[C@@H](CN(C)C(=O)Nc2ccc(C(F)(F)F)cc2)Oc2ccc(NS(=O)(=O)c3cn(C)cn3)cc2C1=O	n	73	n	n	n	n	n
Cc1ccc(C)c(NC(=O)CN(C)C(=O)c2cc(-c3cccs3)nn2-c2ccccc2)c1	n	56	n	n	n	n	n
